pEC50: −log10 of the molar value.
Columns and labels:
[1] = biological target: Angiotensin-converting enzyme (Oryctolagus cuniculus) (UniProt P12822); assay: Inhibition of rabbit ACE at 10 uM
[2] = biological target: Alpha-1A adrenergic receptor (Rattus norvegicus) (UniProt P43140); assay: Inhibition of rat adrenergic receptor Alpha-1at 10 uM
[3] = biological target: Adenosine receptor A1 (Homo sapiens) (UniProt P30542); assay: Inhibition of human adenosine A1 receptor at 10 uM
[4] = biological target: Adenosine receptor A2a (Homo sapiens) (UniProt P29274); assay: Inhibition of human adenosine A2A receptor at 10 uM
[5] = biological target: Nitric oxide synthase 3 (Rattus norvegicus) (UniProt Q62600); assay: Inhibition of rat cNOS at 10 uM
[6] = system: Huh-7; assay: Cytotoxicity activity against human HuH7 cells by MTT assay; type: functional
In short: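 MTT assay in proliferating Huh-7 cells exposed 72 h to serial inhibitor dilutions; formazan read at 570 nm. CC50 taken from percent inhibition.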

[7] = system: Hepatitis C virus; assay: Antiviral activity against HCV 2a infected in Huh7 cells assessed as inhibition of viral replication after 72 hrs by RT-PCR; type: functional, organism-based, Hepacivirus hominis; details: genotype 2a, Huh-7, 72 h
In short: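 Infectious JFH1 virus (cell culture-adapted, core K74T and NS5A C2441S) was produced by transfecting transcribed RNA into Huh-7.5 cells. Huh-7.5 cells (1×10^4/well, seeded 24 h before) were infected with virus plus a nine-concentration compound series in 0.5% DMSO for 72 h. HCV RNA was quantified by real-time RT-PCR. Mean ± SD, ≥3 experiments.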

[8] = Cmax in Sprague-Dawley rat at 5 mg/kg, po; type: ADME, organism-based, Sparague-Dawley; parameters: dose 5 mg/kg, route oral; details: in vivo
In short: (§1)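 Single oral dose of 5 mg/kg in 0.5% Methocel with 0.3% Tween 80 (10 ml/kg) to fasted male animals: Sprague-Dawley rats (275-300 g, overnight fast with 10% dextrose water), rhesus monkeys, beagle dogs. Rat blood from cannulated carotid at 0-8 h, pooled from 3 rats per time point; monkey/dog n=3. Plasma solid-phase extracted, LC-MS/MS at m/z 869.3; noncompartmental analysis.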

[9] = Tmax in rat at 5 mg/kg, po; type: ADME, organism-based; parameters: dose 5 mg/kg, route oral; details: in vivo
In short: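 Male Sprague-Dawley rats (275-300 g), fasted overnight with 10% dextrose water. Single oral dose in 0.5% Methocel/0.3% Tween 80 at 10 ml/kg. Carotid-cannula blood taken 0-8 h, with plasma from 3 rats pooled per time point. Solid-phase extraction, then LC-MS/MS at m/z 869.3 (LOQ 10 nM). Noncompartmental analysis.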

[10] = AUC in monkey at 5 mg/kg, po; type: ADME, organism-based, Macaca mulatta; parameters: dose 5 mg/kg, route oral; details: rhesus monkey, plasma; in short: as §1
[11] = AUC in dog at 5 mg/kg, po; type: ADME, organism-based, Canis lupus familiaris; parameters: dose 5 mg/kg, route oral; details: plasma; in short: as §1
[12] = biological target: Caspase-1 (Homo sapiens) (UniProt P29466); assay: Inhibition of human caspase-1 at 10 uM
[13] = biological target: Caspase-2 (Homo sapiens) (UniProt P42575); assay: Inhibition of human caspase-2 at 10 uM
Sequence of Caspase-2 (Homo sapiens) (P42575 170-325 limits assumed): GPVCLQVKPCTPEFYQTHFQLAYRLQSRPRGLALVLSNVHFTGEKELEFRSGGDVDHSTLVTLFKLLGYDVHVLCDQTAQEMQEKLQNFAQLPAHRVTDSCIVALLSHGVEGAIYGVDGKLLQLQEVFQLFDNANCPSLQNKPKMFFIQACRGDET
Sequence of Caspase-2 (Homo sapiens) (P42575 334-452 limits assumed): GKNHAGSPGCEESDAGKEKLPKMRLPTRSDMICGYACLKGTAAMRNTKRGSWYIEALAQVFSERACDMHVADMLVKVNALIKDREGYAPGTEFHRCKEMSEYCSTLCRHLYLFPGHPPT

[14] = biological target: Caspase-8 (Homo sapiens) (UniProt Q14790); assay: Inhibition of human caspase-8 at 10 uM
[15] = biological target: Caspase-9 (Homo sapiens) (UniProt P55211); assay: Inhibition of human caspase-9 at 10 uM
[16] = biological target: Cathepsin C (Bos taurus) (UniProt Q864S1); assay: Inhibition of bovine cathepsin C at 10 uM
[17] = biological target: Cathepsin D (Homo sapiens) (UniProt P07339); assay: Inhibition of human cathepsin D; details: concentration not given here
Sequence of Cathepsin D (Homo sapiens) (P07339 65-162 limits assumed): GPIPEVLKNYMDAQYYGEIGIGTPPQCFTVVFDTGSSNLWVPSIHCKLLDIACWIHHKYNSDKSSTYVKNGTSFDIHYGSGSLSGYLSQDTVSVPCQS
Sequence of Cathepsin D (Homo sapiens) (P07339 169-412 limits assumed): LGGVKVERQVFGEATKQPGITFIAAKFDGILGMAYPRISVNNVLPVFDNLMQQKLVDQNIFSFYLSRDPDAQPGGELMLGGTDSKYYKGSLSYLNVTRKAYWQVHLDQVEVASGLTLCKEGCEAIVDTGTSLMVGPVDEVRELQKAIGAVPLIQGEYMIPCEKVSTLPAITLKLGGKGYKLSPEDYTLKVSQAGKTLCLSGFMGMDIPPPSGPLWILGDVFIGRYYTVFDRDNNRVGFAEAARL

[18] = biological target: Pro-cathepsin H (Homo sapiens) (UniProt P09668); assay: Inhibition of human cathepsin H at 10 uM
[19] = biological target: Procathepsin L (Homo sapiens) (UniProt P07711); assay: Inhibition of human cathepsin L at 10 uM
[20] = biological target: Cathepsin Z (Homo sapiens) (UniProt Q9UBR2); assay: Inhibition of human cathepsin X at 10 uM
[21] = biological target: Neutrophil elastase (Homo sapiens) (UniProt P08246); assay: Inhibition of human elastase, leukocyte at 10 uM
Sequence of Neutrophil elastase (Homo sapiens) (P08246 whole entry): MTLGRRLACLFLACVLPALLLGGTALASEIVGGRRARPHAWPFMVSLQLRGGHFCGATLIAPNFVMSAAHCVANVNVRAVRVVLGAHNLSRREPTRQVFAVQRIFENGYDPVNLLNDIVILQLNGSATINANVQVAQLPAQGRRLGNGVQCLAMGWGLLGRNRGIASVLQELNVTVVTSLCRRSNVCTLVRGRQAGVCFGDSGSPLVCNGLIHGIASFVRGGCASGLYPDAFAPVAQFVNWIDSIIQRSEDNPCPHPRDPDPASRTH

[22] = biological target: Interstitial collagenase (Homo sapiens) (UniProt P03956); assay: Inhibition of human MMP-1 at 10 uM
Sequence of Interstitial collagenase (Homo sapiens) (P03956 whole entry): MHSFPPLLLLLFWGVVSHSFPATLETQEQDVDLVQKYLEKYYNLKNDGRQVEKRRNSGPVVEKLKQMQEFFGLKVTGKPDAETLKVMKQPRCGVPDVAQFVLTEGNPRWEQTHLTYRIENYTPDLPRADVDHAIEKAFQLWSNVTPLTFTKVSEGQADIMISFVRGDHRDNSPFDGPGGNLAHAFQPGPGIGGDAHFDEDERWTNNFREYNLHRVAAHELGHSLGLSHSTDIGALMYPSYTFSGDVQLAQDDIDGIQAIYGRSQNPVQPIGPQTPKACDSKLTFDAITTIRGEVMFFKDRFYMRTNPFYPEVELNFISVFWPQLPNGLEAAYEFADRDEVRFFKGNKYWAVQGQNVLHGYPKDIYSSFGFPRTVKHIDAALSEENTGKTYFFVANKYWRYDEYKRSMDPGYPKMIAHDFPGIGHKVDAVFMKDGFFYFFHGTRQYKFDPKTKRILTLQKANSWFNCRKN

[23] = biological target: 72 kDa type IV collagenase (Homo sapiens) (UniProt P08253); assay: Inhibition of human MMP-2 at 10 uM
Sequence of 72 kDa type IV collagenase (Homo sapiens) (P08253 110-660 limits assumed): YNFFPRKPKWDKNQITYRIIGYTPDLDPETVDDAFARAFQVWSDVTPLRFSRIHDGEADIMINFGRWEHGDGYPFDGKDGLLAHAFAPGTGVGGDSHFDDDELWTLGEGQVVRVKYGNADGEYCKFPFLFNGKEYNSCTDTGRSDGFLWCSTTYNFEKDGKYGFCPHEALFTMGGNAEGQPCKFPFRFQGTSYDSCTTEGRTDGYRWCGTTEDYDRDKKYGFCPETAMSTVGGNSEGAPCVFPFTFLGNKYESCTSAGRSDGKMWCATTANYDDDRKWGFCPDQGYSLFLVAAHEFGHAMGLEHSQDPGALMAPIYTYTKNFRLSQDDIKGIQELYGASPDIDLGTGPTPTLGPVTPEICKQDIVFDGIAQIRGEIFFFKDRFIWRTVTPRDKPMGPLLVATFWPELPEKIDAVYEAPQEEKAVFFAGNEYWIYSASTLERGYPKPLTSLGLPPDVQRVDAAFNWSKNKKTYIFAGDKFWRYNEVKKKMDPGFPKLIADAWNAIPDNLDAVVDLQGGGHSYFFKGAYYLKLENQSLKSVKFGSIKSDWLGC

[24] = biological target: Matrix metalloproteinase-9 (Homo sapiens) (UniProt P14780); assay: Inhibition of human MMP-9 at 10 uM
[25] = biological target: Collagenase 3 (Homo sapiens) (UniProt P45452); assay: Inhibition of human MMP-13 at 10 uM
[26] = biological target: Matrix metalloproteinase-14 (Homo sapiens) (UniProt P50281); assay: Inhibition of human MMP-14 at 10 uM
[27] = biological target: Neprilysin (Homo sapiens) (UniProt P08473); assay: Inhibition of human neutral endopeptidase at 10 uM
Sequence of Neprilysin (Homo sapiens) (P08473 whole entry): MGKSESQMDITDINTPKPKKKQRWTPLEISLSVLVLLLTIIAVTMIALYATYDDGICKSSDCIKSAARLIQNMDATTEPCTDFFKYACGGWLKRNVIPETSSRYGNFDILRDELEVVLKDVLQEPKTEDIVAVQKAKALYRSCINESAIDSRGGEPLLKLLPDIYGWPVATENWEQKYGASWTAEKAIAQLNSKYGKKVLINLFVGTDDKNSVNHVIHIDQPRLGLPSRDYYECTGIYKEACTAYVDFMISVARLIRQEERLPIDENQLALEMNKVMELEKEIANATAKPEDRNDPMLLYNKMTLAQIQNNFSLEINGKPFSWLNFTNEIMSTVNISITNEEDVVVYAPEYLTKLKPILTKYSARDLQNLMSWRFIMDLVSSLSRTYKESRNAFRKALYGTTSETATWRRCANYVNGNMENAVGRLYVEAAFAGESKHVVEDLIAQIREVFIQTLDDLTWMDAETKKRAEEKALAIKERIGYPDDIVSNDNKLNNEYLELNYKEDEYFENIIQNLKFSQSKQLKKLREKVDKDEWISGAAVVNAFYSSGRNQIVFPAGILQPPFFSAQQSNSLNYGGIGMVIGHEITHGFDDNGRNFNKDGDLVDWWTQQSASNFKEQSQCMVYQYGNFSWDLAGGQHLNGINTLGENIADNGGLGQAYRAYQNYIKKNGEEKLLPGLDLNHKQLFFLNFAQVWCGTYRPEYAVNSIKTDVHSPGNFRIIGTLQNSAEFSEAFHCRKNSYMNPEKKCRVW

[28] = biological target: Trypsin (Homo sapiens) (UniProt P07477+P07478+P35030); assay: Inhibition of human trypsin at 10 uM; type: protein assay
[29] = species: Homo sapiens; assay: Inhibition of human tryptase at 10 uM
[30] = biological target: Acetylcholinesterase (Homo sapiens) (UniProt P22303); assay: Inhibition of human acetylcholinesterase at 10 uM
[31] = biological target: Sterol O-acyltransferase 2 (Rattus norvegicus) (UniProt Q7TQM4); assay: Inhibition of rat hapatic, acyl coA cholesterol acetyltransferase at 10 uM
[32] = biological target: D(1B) dopamine receptor (Homo sapiens) (UniProt P21918); assay: Inhibition of human dopamine receptor 5 at 10 uM
Sequence of D(1B) dopamine receptor (Homo sapiens) (P21918 whole entry): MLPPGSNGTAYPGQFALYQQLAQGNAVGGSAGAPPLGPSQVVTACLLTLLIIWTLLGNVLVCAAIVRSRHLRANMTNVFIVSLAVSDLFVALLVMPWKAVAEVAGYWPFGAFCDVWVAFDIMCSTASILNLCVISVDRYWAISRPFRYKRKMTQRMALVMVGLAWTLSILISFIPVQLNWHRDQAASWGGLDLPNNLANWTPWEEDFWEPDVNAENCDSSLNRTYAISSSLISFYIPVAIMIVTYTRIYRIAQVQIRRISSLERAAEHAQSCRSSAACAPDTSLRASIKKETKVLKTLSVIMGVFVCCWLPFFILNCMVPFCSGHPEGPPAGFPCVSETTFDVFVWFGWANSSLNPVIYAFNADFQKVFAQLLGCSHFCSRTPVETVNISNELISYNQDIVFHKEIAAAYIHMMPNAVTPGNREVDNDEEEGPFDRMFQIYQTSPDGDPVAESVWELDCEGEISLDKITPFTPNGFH

[33] = biological target: Glutamate receptor ionotropic, delta-1 (Rattus norvegicus) (UniProt Q62640); assay: Inhibition of rat glutamate receptor at 10 uM
[34] = species: Rattus norvegicus; assay: Inhibition of rat potassium channel-A at 10 uM
[35] = species: Rattus norvegicus; assay: Inhibition of rat potassium channel-V at 10 uM
[36] = biological target: 5-hydroxytryptamine receptor 1A (Homo sapiens) (UniProt P08908); assay: Inhibition of human 5-HT1A receptor at 10 uM
Sequence of 5-hydroxytryptamine receptor 1A (Homo sapiens) (P08908 whole entry): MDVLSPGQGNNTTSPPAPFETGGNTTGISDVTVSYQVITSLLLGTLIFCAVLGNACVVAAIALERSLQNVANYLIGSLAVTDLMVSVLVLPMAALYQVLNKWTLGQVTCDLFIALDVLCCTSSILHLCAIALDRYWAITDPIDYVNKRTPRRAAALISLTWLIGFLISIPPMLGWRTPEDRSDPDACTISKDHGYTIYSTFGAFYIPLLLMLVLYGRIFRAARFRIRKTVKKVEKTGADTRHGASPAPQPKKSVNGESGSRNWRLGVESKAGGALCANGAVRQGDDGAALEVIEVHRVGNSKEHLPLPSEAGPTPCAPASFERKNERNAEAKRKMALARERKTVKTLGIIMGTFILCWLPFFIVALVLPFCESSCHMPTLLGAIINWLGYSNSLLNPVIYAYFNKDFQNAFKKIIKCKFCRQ

[37] = biological target: 5-hydroxytryptamine receptor 6 (Homo sapiens) (UniProt P50406); assay: Inhibition of human 5-HT6 receptor at 10 uM
[38] = biological target: 5-hydroxytryptamine receptor 7 (Homo sapiens) (UniProt P34969); assay: Inhibition of human 5-HT7 receptor at 10 uM
[39] = species: Cavia porcellus; assay: Inhibition of guinea pig adenosine transporter at 10 uM
[40] = species: Homo sapiens; assay: Inhibition of human dopamine receptor 4.7 at 10 uM
[41] = biological target: Neutrophil elastase (Homo sapiens) (UniProt P08246); assay: Inhibition of human serum elastase, neutrophil at 10 uM by fluorimetry
[42] = species: Homo sapiens; assay: Inhibition of human endothelin-converting enzyme at 10 uM by cerep assay
[43] = species: Rattus norvegicus; assay: Inhibition of rat GABA-A receptor, benzodiazepine central at 10 uM
[44] = species: Rattus norvegicus; assay: Inhibition of rat GABA-A receptor, chloride channel at 10 uM
[45] = biological target: Histamine H3 receptor (Homo sapiens) (UniProt Q9Y5N1); assay: Inhibition of human H3 receptor at 10 uM

Sequence of Angiotensin-converting enzyme (Oryctolagus cuniculus) (P12822 whole entry): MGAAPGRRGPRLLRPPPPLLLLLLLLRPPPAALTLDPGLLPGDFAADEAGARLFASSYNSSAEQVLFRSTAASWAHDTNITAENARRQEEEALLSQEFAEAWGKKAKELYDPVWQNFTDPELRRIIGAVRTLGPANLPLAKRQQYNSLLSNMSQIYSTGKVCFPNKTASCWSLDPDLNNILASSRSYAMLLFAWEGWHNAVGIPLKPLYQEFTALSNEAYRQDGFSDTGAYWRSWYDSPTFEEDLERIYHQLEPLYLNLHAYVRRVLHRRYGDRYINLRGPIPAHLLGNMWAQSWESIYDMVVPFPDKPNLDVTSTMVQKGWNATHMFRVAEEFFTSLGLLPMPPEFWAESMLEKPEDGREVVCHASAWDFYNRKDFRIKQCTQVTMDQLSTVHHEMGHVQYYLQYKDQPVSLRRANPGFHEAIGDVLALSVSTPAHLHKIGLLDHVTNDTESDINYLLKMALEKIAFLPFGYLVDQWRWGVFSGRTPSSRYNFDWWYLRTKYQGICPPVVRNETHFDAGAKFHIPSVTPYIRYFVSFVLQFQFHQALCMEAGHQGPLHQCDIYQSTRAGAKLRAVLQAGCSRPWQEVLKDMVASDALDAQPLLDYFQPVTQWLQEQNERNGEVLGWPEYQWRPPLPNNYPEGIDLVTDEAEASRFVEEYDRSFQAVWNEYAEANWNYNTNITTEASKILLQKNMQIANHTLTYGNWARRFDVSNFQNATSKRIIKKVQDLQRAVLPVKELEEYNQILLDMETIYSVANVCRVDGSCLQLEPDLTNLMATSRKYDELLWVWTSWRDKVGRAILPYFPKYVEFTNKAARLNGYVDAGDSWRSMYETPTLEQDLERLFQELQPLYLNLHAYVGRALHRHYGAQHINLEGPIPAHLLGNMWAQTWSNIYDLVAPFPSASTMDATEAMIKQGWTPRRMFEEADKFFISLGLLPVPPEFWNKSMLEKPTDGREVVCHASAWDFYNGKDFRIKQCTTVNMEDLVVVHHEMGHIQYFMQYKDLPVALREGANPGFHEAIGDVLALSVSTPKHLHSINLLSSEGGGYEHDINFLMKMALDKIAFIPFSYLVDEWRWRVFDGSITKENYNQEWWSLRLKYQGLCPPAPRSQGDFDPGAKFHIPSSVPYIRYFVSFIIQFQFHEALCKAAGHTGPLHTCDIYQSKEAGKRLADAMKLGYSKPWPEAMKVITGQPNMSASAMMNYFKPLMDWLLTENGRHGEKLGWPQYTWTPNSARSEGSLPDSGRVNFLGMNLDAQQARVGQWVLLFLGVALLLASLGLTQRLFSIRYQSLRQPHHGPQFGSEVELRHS

C=C[C@@H]1C[C@]1(NC(=O)[C@@H]1C[C@@H](Oc2cc(-c3csc(NC(=O)C(C)C)n3)nc3c(Br)c(OC)ccc23)CN1C(=O)[C@@H](NC(=O)OC1CCCC1)C(C)(C)C)C(=O)O
inhibition [1]: 5%
inhibition [2]: 4%
inhibition [3]: 2%
inhibition [4]: 23%
inhibition [5]: 7%
CC50 [6]: 30 µM
pEC50 [7]: 7.37
Cmax [8]: 410 nM
Tmax [9]: 1.5 h
AUC [10]: 8.3 µM·h
AUC [11]: 13 µM·h
inhibition [12]: 13%
inhibition [13]: 5%
inhibition [14]: 5%
inhibition [15]: 23%
inhibition [16]: 1%
inhibition [17]: 43%
inhibition [18]: 21%
inhibition [19]: 7%
inhibition [20]: 0%
inhibition [21]: 3%
inhibition [22]: 19%
inhibition [23]: 10%
inhibition [24]: 13%
inhibition [25]: 5%
inhibition [26]: 3%
inhibition [27]: 3%
inhibition [28]: 2%
inhibition [29]: 5%
inhibition [30]: 20%
inhibition [31]: 78%
inhibition [32]: 11%
inhibition [33]: 38%
inhibition [34]: 10%
inhibition [35]: 7%
inhibition [36]: 18%
inhibition [37]: 22%
inhibition [38]: 3%
inhibition [39]: 23%
inhibition [40]: 0%
inhibition [41]: 22%
inhibition [42]: 11%
inhibition [43]: 12%
inhibition [44]: 28%
inhibition [45]: 5%
